Reference: ChEMBL document CHEMBL4699539, “Dual antagonists of α5β1/αvβ1 integrin for airway hyperresponsiveness” (Bioorg Med Chem Lett, 2020)
Calls of active or inactive are those of the source. No cut-off for these calls is given here.

Tests used:
[1] = target: Integrin alpha-V/beta-8 (Homo sapiens, UniProt P06756+P26012); assay: Inhibition of alphavbeta8 integrin (unknown origin) by solid phase binding assay; type: protein-complex assay
[2] = target: T1, Integrin alpha-V/beta-3 (Homo sapiens, UniProt P05106+P06756); assay: Inhibition of alphavbeta3 integrin (unknown origin) by solid phase binding assay; type: protein-complex assay
[3] = target: Integrin alpha-V/beta-5 (Homo sapiens, UniProt P06756+P18084); assay: Inhibition of alphavbeta5 integrin (unknown origin) by solid phase binding assay; type: protein-complex assay
[4] = target: Integrin alpha-V/beta-6 (Homo sapiens, UniProt P06756+P18564); assay: Inhibition of alphavbeta6 integrin (unknown origin) by solid phase binding assay; type: protein-complex assay
[5] = target: T2, Integrin alpha-5/beta-1 (Homo sapiens, UniProt P05556+P08648); assay: Inhibition of alpha5beta1 integrin (unknown origin) by solid phase binding assay; type: protein-complex assay
[6] = target: Integrin alpha-4/beta-1 (Homo sapiens, UniProt P05556+P13612); assay: Inhibition of alpha4beta1 integrin (unknown origin) by solid phase binding assay; type: protein-complex assay
[7] = target: T3, Integrin alpha-V/beta-1 (Homo sapiens, UniProt P05556+P06756); assay: Inhibition of alphavbeta1 integrin (unknown origin) by solid phase binding assay; type: protein-complex assay
[8] = target: T2, Integrin alpha-5/beta-1; assay: Inhibition of alpha5beta1 integrin in human SW480 cells assessed as inhibition of cell adhesion to fibronectin incubated for 60 mins by crystal violet staining based analysis
In short: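 Adhesion of SW480 cells plated on fibronectin coated at 0.3 µg/ml, used to measure α5β1-mediated attachment. IC50 values are means ± S.D., n = 3 or higher.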

[9] = target: T1, Integrin alpha-V/beta-3; assay: Inhibition of alphavbeta3 integrin (unknown origin) expressed in human SW480 cells transfected with human beta3 assessed as inhibition of cell adhesion to fibrinogen incubated for 60 mins by crystal violet staining based analysis
In short: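 SW480 cells transfected with human β3, allowed to adhere to fibrinogen coated at 1 µg/ml, used to measure αvβ3-mediated attachment. IC50 values are means ± S.D., n = 3 or higher.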

[10] = target: T3, Integrin alpha-V/beta-1; assay: Inhibition of alphavbeta1 integrin (unknown origin) expressed in CHO cells assessed as inhibition of cell adhesion to fibronectin incubated for 60 mins by crystal violet staining based analysis
In short: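 Adhesion of CHOαv cells to fibronectin coated at 0.3 µg/ml, used to measure αvβ1-mediated attachment. IC50 values are means ± S.D., n = 3 or higher.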

[11] = Apparent permeability of the compound across basolateral to apical side in human Caco-2 cells; type: ADME, cell-based
[12] = Apparent permeability of the compound across apical to basolateral side in human Caco-2 cells; type: ADME, cell-based
[13] = species: Homo sapiens; assay: Selectivity index, ratio of IC50 for alphavbeta3 integrin (unknown origin) to IC50 for alpha4beta1 integrin (unknown origin) by solid phase binding assay
[14] = species: Mus musculus; assay: Antagonist activity at alpha5beta1 integrin/alphavbeta1 integrin in mouse tracheal rings assessed as inhibition of methacholine-induced airway hyperresponsiveness at 100 nM pretreated with IL-13 for 12 hrs followed by incubation with compound for 1 hr in presence of methacholine; type: tissue-based; settings: Trachea, filed as antagonist
In short: (§1)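 Wild-type mouse tracheal rings incubated 12 h with IL-13 (100 ng/mL), then 1 h with compound or vehicle. Force generated was measured in response to a range of methacholine concentrations. Negative-control rings received no IL-13. n=3 rings per group; statistics by repeated measures of variance.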

[15] = species: Mus musculus; assay: Antagonist activity at alpha5beta1 integrin/alphavbeta1 integrin in mouse tracheal rings assessed as inhibition of methacholine-induced airway hyperresponsiveness at 100 nM incubated with compound for 1 hr in presence of methacholine; type: tissue-based; settings: Trachea, filed as antagonist; in short: as §1

Integrin alpha-V/beta-8, sequence (P06756 31-889 limits assumed): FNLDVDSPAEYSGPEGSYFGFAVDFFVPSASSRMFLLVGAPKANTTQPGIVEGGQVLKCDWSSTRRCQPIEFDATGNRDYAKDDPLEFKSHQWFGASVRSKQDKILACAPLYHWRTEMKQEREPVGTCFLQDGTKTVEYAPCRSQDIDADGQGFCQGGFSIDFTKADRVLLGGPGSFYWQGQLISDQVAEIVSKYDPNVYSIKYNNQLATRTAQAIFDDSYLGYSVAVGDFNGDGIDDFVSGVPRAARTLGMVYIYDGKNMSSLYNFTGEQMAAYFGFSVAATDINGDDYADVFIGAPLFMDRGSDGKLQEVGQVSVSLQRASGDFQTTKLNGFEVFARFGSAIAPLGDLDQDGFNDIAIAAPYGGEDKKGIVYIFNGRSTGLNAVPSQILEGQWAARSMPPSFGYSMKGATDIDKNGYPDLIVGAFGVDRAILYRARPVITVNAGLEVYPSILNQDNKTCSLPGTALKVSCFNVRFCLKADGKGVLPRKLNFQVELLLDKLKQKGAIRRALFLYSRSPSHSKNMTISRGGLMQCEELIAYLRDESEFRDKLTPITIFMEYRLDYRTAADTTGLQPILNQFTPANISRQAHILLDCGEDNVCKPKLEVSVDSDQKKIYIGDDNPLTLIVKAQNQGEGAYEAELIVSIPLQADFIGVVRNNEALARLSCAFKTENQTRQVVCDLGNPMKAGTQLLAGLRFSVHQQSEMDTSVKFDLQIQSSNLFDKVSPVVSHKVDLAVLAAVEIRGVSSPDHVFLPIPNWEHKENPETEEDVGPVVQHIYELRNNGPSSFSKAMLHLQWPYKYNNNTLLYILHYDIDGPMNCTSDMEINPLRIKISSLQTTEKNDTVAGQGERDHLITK
Integrin alpha-V/beta-8, sequence (P06756 891-1048 limits assumed): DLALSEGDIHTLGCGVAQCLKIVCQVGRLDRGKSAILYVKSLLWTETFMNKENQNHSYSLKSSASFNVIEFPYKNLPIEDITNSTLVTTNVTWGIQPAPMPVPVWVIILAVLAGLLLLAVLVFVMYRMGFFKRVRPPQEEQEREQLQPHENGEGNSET
Integrin alpha-V/beta-8, sequence (P26012 43-769 limits assumed): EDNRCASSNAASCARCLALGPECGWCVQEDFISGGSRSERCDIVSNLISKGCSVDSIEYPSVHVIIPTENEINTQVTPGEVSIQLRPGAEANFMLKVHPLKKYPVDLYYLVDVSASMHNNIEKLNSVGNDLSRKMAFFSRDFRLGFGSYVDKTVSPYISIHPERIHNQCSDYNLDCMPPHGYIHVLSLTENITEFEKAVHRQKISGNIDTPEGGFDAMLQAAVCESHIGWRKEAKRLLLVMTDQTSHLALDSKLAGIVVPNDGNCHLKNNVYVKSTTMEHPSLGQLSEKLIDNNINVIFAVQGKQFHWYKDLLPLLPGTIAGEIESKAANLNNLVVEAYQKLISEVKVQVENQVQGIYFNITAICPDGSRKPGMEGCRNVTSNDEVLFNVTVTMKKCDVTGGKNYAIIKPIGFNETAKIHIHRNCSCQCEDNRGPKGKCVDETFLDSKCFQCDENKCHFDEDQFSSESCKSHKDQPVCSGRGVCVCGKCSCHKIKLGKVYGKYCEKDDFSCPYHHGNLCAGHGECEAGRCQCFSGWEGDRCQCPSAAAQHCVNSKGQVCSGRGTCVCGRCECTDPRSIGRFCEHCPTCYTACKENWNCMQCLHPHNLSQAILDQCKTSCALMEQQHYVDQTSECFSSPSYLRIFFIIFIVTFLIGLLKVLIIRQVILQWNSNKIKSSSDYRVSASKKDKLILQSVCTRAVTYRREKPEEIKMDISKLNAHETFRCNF
Integrin alpha-V/beta-5, sequence (P06756 31-889 limits assumed): as the sequence (P06756 31-889 limits assumed) above
Integrin alpha-V/beta-5, sequence (P06756 891-1048 limits assumed): as the sequence (P06756 891-1048 limits assumed) above
Integrin alpha-V/beta-5, sequence (P18084 24-799 limits assumed): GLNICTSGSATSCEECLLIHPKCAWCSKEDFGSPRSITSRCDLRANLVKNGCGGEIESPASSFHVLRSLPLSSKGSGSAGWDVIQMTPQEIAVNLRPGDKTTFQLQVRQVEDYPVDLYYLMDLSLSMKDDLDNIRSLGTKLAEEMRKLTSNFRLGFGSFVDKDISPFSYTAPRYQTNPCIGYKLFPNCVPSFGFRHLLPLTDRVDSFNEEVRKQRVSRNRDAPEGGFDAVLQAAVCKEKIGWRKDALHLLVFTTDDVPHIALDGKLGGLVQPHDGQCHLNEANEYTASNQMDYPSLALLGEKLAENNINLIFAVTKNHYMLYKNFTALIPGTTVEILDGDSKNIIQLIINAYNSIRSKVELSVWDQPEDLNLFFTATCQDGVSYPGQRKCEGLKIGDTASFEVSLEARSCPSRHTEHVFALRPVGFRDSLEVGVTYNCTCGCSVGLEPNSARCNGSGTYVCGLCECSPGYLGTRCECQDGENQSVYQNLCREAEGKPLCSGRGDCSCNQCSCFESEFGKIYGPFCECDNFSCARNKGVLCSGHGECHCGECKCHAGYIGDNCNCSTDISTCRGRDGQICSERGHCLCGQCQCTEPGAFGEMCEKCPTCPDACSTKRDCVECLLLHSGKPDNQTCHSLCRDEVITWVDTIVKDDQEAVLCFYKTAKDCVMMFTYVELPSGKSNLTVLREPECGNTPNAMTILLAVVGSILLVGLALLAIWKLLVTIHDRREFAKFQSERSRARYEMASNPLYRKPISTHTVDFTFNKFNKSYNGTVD
Integrin alpha-V/beta-6, sequence (P06756 31-889 limits assumed): as the sequence (P06756 31-889 limits assumed) above
Integrin alpha-V/beta-6, sequence (P06756 891-1048 limits assumed): as the sequence (P06756 891-1048 limits assumed) above
Integrin alpha-V/beta-6, sequence (P18564 22-788 limits assumed): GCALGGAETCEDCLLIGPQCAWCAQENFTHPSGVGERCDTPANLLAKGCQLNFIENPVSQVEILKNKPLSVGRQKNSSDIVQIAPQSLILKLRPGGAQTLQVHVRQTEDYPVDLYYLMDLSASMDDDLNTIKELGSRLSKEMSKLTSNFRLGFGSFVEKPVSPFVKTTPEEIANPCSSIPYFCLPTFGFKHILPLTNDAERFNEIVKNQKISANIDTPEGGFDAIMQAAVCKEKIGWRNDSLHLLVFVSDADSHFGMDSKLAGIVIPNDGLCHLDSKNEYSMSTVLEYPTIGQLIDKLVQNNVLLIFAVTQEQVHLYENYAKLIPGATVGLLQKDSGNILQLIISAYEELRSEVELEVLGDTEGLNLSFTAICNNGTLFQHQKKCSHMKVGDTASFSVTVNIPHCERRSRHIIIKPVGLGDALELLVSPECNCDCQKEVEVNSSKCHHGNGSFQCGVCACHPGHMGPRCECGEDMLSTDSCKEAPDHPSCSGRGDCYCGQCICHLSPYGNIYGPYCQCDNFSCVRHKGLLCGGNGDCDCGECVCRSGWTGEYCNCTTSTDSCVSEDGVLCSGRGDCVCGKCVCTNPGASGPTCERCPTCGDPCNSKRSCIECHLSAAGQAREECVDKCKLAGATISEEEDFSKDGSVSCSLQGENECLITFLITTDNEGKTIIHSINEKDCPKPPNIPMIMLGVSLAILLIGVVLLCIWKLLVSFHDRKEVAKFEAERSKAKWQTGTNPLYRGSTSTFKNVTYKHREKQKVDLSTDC
T3 sequence (P05556 21-798 limits assumed): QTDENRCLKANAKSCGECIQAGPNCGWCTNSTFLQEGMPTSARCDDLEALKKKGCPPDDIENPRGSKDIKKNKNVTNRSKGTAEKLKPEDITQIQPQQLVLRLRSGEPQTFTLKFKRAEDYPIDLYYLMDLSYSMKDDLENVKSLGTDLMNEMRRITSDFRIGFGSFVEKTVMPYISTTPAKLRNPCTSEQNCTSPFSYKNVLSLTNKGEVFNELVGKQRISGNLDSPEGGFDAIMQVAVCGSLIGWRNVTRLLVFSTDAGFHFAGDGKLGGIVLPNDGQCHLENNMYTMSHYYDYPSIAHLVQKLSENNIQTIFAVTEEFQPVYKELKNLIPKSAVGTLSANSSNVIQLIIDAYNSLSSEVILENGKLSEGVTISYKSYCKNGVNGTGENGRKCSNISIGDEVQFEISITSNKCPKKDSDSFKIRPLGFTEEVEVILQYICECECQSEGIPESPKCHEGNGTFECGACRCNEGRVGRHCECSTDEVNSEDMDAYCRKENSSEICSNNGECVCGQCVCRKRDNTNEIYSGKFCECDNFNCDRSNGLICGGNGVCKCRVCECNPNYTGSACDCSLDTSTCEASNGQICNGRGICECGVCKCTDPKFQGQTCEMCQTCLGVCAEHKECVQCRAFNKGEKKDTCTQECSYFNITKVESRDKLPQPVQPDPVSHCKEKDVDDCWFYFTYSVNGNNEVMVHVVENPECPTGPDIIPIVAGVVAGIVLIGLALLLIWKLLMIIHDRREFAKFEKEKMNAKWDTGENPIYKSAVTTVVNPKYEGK
T3 sequence (P06756 31-889 limits assumed): as the sequence (P06756 31-889 limits assumed) above
T3 sequence (P06756 891-1048 limits assumed): as the sequence (P06756 891-1048 limits assumed) above

**Q.** Which IC50 [1] does the source give for N=C(N)Nc1cc(NC(=O)CNC(=O)C23CC4CC(CC(C4)C2)C3)cc(C(=O)NCC(=O)NC[C@H](NC(=O)[C@@H]2CCCN2S(=O)(=O)c2ccccc2)C(=O)O)c1 here?
**A.** > 10000 nM

**Q.** What about the IC50 [2] of the same molecule?
**A.** > 10000 nM

**Q.** What about the IC50 [3] of the same molecule?
**A.** > 10000 nM

**Q.** And the IC50 [4]?
**A.** > 10000 nM

**Q.** And the IC50 [5]?
**A.** 1.6 nM

**Q.** What about the IC50 [6] of the same molecule?
**A.** 136 nM

**Q.** And the IC50 [7]?
**A.** < 0.1 nM

**Q.** What does the source list for N=C(N)NCCCCCC(=O)NC[C@H](NC(=O)[C@@H]1CCCN1S(=O)(=O)c1ccccc1)C(=O)O?
**A.** IC50 [8]: 830 nM; IC50 [9]: 10000 nM; IC50 [10]: 316 nM

**Q.** What does the source list for N=C(N)NCCCCCNC(=O)NC[C@H](NC(=O)[C@@H]1CCCN1S(=O)(=O)c1ccccc1)C(=O)O?
**A.** IC50 [8]: 500 nM; IC50 [10]: 0.8 nM

**Q.** Which IC50 [1] does the source give for N=C(N)Nc1cc(NC(=O)CCCNC(=O)C23CC4CC(CC(C4)C2)C3)cc(C(=O)NCC(=O)NC[C@H](NC(=O)[C@@H]2CCCN2S(=O)(=O)c2ccccc2)C(=O)O)c1 here?
**A.** > 10000 nM

**Q.** What about the IC50 [2] of the same molecule?
**A.** > 10000 nM

**Q.** What about the Papp [11] of the same molecule?
**A.** 0.27 10^-6 cm/s

**Q.** What about the IC50 [8] of the same molecule?
**A.** 2.6 nM

**Q.** What about the IC50 [3] of the same molecule?
**A.** 3000 nM

**Q.** What about the Papp [12] of the same molecule?
**A.** 0.37 10^-6 cm/s

**Q.** What about the IC50 [4] of the same molecule?
**A.** 2760 nM

**Q.** And the IC50 [9]?
**A.** 8800 nM

**Q.** What about the IC50 [5] of the same molecule?
**A.** 0.8 nM

**Q.** And the IC50 [6]?
**A.** 105 nM

**Q.** And the IC50 [10]?
**A.** 0.8 nM

**Q.** What about the IC50 [7] of the same molecule?
**A.** 0.14 nM

**Q.** What about the Ratio IC50 [13] of the same molecule?
**A.** > 100

**Q.** Which results are given for CCCCCCCC(=O)Nc1cc(NC(=N)N)cc(C(=O)NCC(=O)NC[C@H](NC(=O)[C@@H]2CCCN2S(=O)(=O)c2ccccc2)C(=O)O)c1?
**A.** IC50 [8]: 110 nM; IC50 [9]: 16800 nM

**Q.** Which results are given for N=C(N)Nc1cc(NC(=O)CCNC(=O)C23CC4CC(CC(C4)C2)C3)cc(C(=O)NCC(=O)NC[C@H](NC(=O)[C@@H]2CCCN2S(=O)(=O)c2ccccc2)C(=O)O)c1?
**A.** IC50 [1]: > 10000 nM; IC50 [2]: > 10000 nM; IC50 [3]: > 10000 nM; IC50 [4]: > 10000 nM; IC50 [5]: 1.4 nM; IC50 [6]: 100 nM; IC50 [7]: < 0.1 nM; Ratio IC50 [13]: > 100

**Q.** What does the source list for N=C(N)NCCCCCCNC(=O)NC[C@H](NC(=O)[C@@H]1CCCN1S(=O)(=O)c1ccccc1)C(=O)O?
**A.** IC50 [8]: 900 nM; IC50 [9]: 15000 nM; IC50 [10]: 0.9 nM

**Q.** Which IC50 [8] does the source give for N=C(N)Nc1cc(NC(=O)CCCN)cc(C(=O)NCC(=O)NC[C@H](NC(=O)[C@@H]2CCCN2S(=O)(=O)c2ccccc2)C(=O)O)c1 here?
**A.** 32 nM

**Q.** And the IC50 [9]?
**A.** 56000 nM

**Q.** With N=C(N)Nc1cc(NC(=O)CCCCNC(=O)C23CC4CC(CC(C4)C2)C3)cc(C(=O)NCC(=O)NC[C@H](NC(=O)[C@@H]2CCCN2S(=O)(=O)c2ccccc2)C(=O)O)c1 as the molecule, how does the IC50 [1] read?
**A.** 6830 nM

**Q.** What about the IC50 [2] of the same molecule?
**A.** > 10000 nM

**Q.** What about the IC50 [3] of the same molecule?
**A.** 320 nM

**Q.** What about the IC50 [4] of the same molecule?
**A.** 1870 nM

**Q.** And the IC50 [5]?
**A.** 0.7 nM

**Q.** What about the IC50 [6] of the same molecule?
**A.** 182 nM

**Q.** What about the IC50 [7] of the same molecule?
**A.** < 0.1 nM

**Q.** What about the Ratio IC50 [13] of the same molecule?
**A.** > 100

**Q.** With N=C(N)Nc1cccc(C(=O)NCC(=O)NC[C@H](NC(=O)[C@@H]2CCCN2S(=O)(=O)c2ccccc2)C(=O)O)c1 as the molecule, how does the inhibition [14] read?
**A.** Active

**Q.** What about the inhibition [15] of the same molecule?
**A.** Active

**Q.** What about the IC50 [9] of the same molecule?
**A.** 1100 nM

**Q.** What about the IC50 [10] of the same molecule?
**A.** 32 nM

**Q.** Which IC50 [8] does the source give for N=C(N)NCCCCC(=O)Nc1ccc(C[C@H](NC(=O)[C@@H]2CCCN2S(=O)(=O)c2ccccc2)C(=O)O)cc1 here?
**A.** > 10000 nM

**Q.** And the IC50 [9]?
**A.** > 10000 nM

**Q.** What about the IC50 [10] of the same molecule?
**A.** 0.5 nM

**Q.** For N=C(N)NCCCCNC(=O)NC[C@H](NC(=O)[C@@H]1CCCN1S(=O)(=O)c1ccccc1)C(=O)O, which IC50 [8] is on record?
**A.** 9700 nM

**Q.** And the IC50 [9]?
**A.** > 100000 nM

**Q.** And the IC50 [10]?
**A.** 4 nM

**Q.** What does the source list for N=C(N)Nc1cc(NC(=O)CCCC(=O)NC23CC4CC(CC(C4)C2)C3)cc(C(=O)NCC(=O)NC[C@H](NC(=O)[C@@H]2CCCN2S(=O)(=O)c2ccccc2)C(=O)O)c1?
**A.** IC50 [1]: > 10000 nM; IC50 [2]: > 10000 nM; IC50 [3]: 980 nM; IC50 [4]: > 10000 nM; IC50 [5]: 1 nM; IC50 [6]: 161 nM; IC50 [7]: 0.3 nM; Ratio IC50 [13]: > 100

**Q.** With N=C(N)Nc1cccc(C(=O)NNC(=O)NC[C@H](NC(=O)[C@@H]2CCCN2S(=O)(=O)c2ccccc2)C(=O)O)c1 as the molecule, how does the IC50 [8] read?
**A.** 50 nM

**Q.** What about the IC50 [9] of the same molecule?
**A.** 6500 nM

**Q.** What about the IC50 [10] of the same molecule?
**A.** 158 nM
